Source: ChEMBL document CHEMBL1135725, “N-Aryl N'-hydroxyguanidines, a new class of NO-donors after selective oxidation by nitric oxide synthases: structure-activity relationship” (J Med Chem, 2002)

Experiments:
Assay type in all cases: functional
Settings in all cases: Mus musculus
[1] = substrate: N=C(NO)Nc1ccccc1; test: (§1) Kinetic constant for NO formation during oxidation by NADPH and molecular Oxygen with NOS II
In short: (§2)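 Recombinant NOS II (E. coli-expressed, purified) assayed at 37 °C in 50 mM HEPES pH 7.4 with 1 mM NADPH, 100 μM BH4, 5 mM DTT, SOD and catalase (100 U/mL each), and 12-15 μM oxyhemoglobin. Substrate was varied from 5 μM to 2.5 mM. Enzyme level was set to keep oxyhemoglobin conversion below 30%. Kinetic constants come from the initial methemoglobin formation rate at 401 nm; three to four experiments.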

[2] = substrate: Cc1ccc(NC(=N)NO)cc1; test: as §1; in short: as §2
[3] = substrate: N/C(=N/c1ccc(F)cc1)NO; test: as §1; in short: as §2
[4] = substrate: COc1ccc(NC(=N)NO)cc1; test: as §1; in short: as §2
[5] = substrate: N/C(=N/c1ccsc1)NO; test: as §1; in short: as §2
[6] = substrate: N/C(=N/c1ccc(O)cc1)NO; test: as §1; in short: as §2

B1: Nitric oxide synthase, inducible (Mus musculus), P29477 (protein)
chain: MACPWKFLFKVKSYQSDLKEEKDINNNVKKTPCAVLSPTIQDDPKSHQNGSPQLLTGTAQNVPESLDKLHVTSTRPQYVRIKNWGSGEILHDTLHHKATSDFTCKSKSCLGSIMNPKSLTRGPRDKPTPLEELLPHAIEFINQYYGSFKEAKIEEHLARLEAVTKEIETTGTYQLTLDELIFATKMAWRNAPRCIGRIQWSNLQVFDARNCSTAQEMFQHICRHILYATNNGNIRSAITVFPQRSDGKHDFRLWNSQLIRYAGYQMPDGTIRGDAATLEFTQLCIDLGWKPRYGRFDVLPLVLQADGQDPEVFEIPPDLVLEVTMEHPKYEWFQELGLKWYALPAVANMLLEVGGLEFPACPFNGWYMGTEIGVRDFCDTQRYNILEEVGRRMGLETHTLASLWKDRAVTEINVAVLHSFQKQNVTIMDHHTASESFMKHMQNEYRARGGCPADWIWLVPPVSGSITPVFHQEMLNYVLSPFYYYQIEPWKTHIWQNEKLRPRRREIRFRVLVKVVFFASMLMRKVMASRVRATVLFATETGKSEALARDLATLFSYAFNTKVVCMDQYKASTLEEEQLLLVVTSTFGNGDCPSNGQTLKKSLFMLRELNHTFRYAVFGLGSSMYPQFCAFAHDIDQKLSHLGASQLAPTGEGDELSGQEDAFRSWAVQTFRAACETFDVRSKHHIQIPKRFTSNATWEPQQYRLIQSPEPLDLNRALSSIHAKNVFTMRLKSQQNLQSEKSSRTTLLVQLTFEGSRGPSYLPGEHLGIFPGNQTALVQGILERVVDCPTPHQTVCLEVLDESGSYWVKDKRLPPCSLSQALTYFLDITTPPTQLQLHKLARFATDETDRQRLEALCQPSEYNDWKFSNNPTFLEVLEEFPSLHVPAAFLLSQLPILKPRYYSISSSQDHTPSEVHLTVAVVTYRTRDGQGPLHHGVCSTWIRNLKPQDPVPCFVRSVSGFQLPEDPSQPCILIGPGTGIAPFRSFWQQRLHDSQHKGLKGGRMSLVFGCRHPEEDHLYQEEMQEMVRKRVLFQVHTGYSRLPGKPKVYVQDILQKQLANEVLSVLHGEQGHLYICGDVRMARDVATTLKKLVATKLNLSEEQVEDYFFQLKSQKRYHEDIFGAVFSYGAKKGSALEEPKATRL
Q: Which Km [1] does the source give for B1 here?
A: 270 µM

Q: What about the Km [2] of the same protein?
A: 1100 µM

Q: And the Km [3]?
A: 300 µM

Q: And the Km [4]?
A: 2600 µM

Q: What about the Km [5] of the same protein?
A: 25 µM

Q: And the Km [6]?
A: 425 µM
